In ChEMBL document CHEMBL1124622, “Synthesis and antiviral activity of 3'-C-cyano-3'-deoxynucleosides” (J Med Chem, 1989):
Values after ≈ are worked out from the molar mass of the structure shown.

What was measured:
[1] = (§1) Minimum cytotoxic concentration in primary rabbit kidney cell cultures; format: cell-based, Oryctolagus cuniculus; conditions: primary rabbit kidney cells
Sindbis virus = assay: Minimum inhibitory concentration against Sindbis virus in Vero cell cultures; format: functional
Summary of the method: (§2)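 Confluent HeLa, Vero or primary rabbit kidney cell cultures in microtiter trays are inoculated with 100 CCID50 of virus. After 1 h adsorption, residual virus is removed and cells are incubated with varying compound concentrations. Cytopathogenicity is recorded once it is complete in untreated virus-infected controls. MIC is the concentration inhibiting virus-induced cytopathogenicity.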

Human respirovirus 3 = assay: (§3) Minimum inhibitory concentration against parainfluenza 3 virus in Vero cell cultures; format: functional; summary of the method: as §2
[2] = In vitro minimum cytotoxic concentration in C3H embryo fibroblast cells.; format: functional; conditions: Mus musculus
Summary of the method: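 Minimal cytotoxic concentration in C3H mouse embryo cells, run in the same 48-well setup as the MSV transformation assay: the concentration producing microscopically visible alteration of cell morphology.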

Coxsackievirus B4 [3] = assay: (§4) Minimum inhibitory concentration against Coxsackie virus B4 in HeLa cell cultures; format: functional; conditions: Enterovirus B; summary of the method: as §2
Reovirus sp. = assay: (§5) Minimum inhibitory concentration against reovirus in Vero cell cultures; format: functional; summary of the method: as §2
Semliki Forest virus = assay: Minimum inhibitory concentration against forest virus in Vero cell cultures; format: functional; summary of the method: as §2
[4] = system: Vesicular stomatitis virus; assay: (§6) Minimum inhibitory concentration against Vesicular stomatitis virus in HeLa cell cultures; format: functional; summary of the method: as §2
[5] = system: Vesicular stomatitis virus; assay: Minimum inhibitory concentration against Vesicular stomatitis virus in primary rabbit kidney cell cultures; format: functional; summary of the method: as §2
[6] = (§7) Minimum cytotoxic concentration in Vero cell cultures; format: cell-based; conditions: chlorocebus sabaeus, Vero cells
Enterovirus C = assay: (§8) Minimum inhibitory concentration against polio virus 1 in HeLa cell cultures; format: functional; summary of the method: as §2
Homo sapiens = species on record: Homo sapiens; assay: Cytotoxic dose against uninfected human MT-4 cell; format: functional; conditions: MT4, read-out: CD50 (the source's name)
Summary of the method: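 Cytotoxicity counterpart of the HIV assay: uninfected human MT-4 lymphocytes exposed to the compounds. CD50 is the dose that reduces viability of these uninfected cells by 50%.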

Coxsackievirus = assay: (§9) Minimum inhibitory concentration against Coxsackie virus B4 in Vero cell cultures; format: functional; summary of the method: as §2
[7] = system: Human immunodeficiency virus 1; assay: Effective dose against HIV-1 induced cytopathogenicity in human MT-4 cell.; format: functional; conditions: Human immunodeficiency virus 1, MT4; read-out: ED50 (the source's name)
Summary of the method: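 HIV (HTLV-III_B) is taken from the culture supernatant of a persistently infected HUT-78 line. Human MT-4 lymphocytes are infected and the assay scores inhibition of virus-induced cytopathogenicity. ED50 is the dose giving 50% protection of MT-4 cells against the viral cytopathic effect.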

[8] = (§10) Minimum cytotoxic concentration in HeLa cell cultures; format: cell-based; conditions: human, HeLa cells
[9] = system: Moloney murine sarcoma virus; assay: In vitro effective dose against Moloney murine sarcoma virus induced transformation of C3H embryo fibroblast cells.; format: functional; conditions: read-out: ED50 (the source's name)
Summary of the method: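 C3H mouse embryo cells are seeded at 20 000 cells/mL per well and grown 24 h. They are infected with 80 foci-forming units of Moloney MSV for 90 min, then given fresh medium with varying compound concentrations. Transformation is examined microscopically after 6-7 days. ED50 is the dose giving a 50% reduction in transformation.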

HeLa [10] = assay: as §4; format: functional; conditions: Homo sapiens; summary of the method: as §2
[11] = system: Mammalian orthoreovirus 1; assay: as §5; format: functional; summary of the method: as §2
[12] = inimum cytotoxic concentration in Vero cell cultures; format: cell-based; conditions: chlorocebus sabaeus, Vero cells
HeLa [13] = assay: as §6; format: functional; conditions: Homo sapiens; summary of the method: as §2
HeLa [14] = assay: as §8; format: functional; conditions: Homo sapiens; summary of the method: as §2
Coxsackievirus B4 [15] = assay: as §9; format: functional; conditions: Enterovirus B; summary of the method: as §2
Vaccinia virus = assay: Minimum inhibitory concentration against Vaccinia virus in primary rabbit kidney cell cultures; format: functional; conditions: Orthopoxvirus vaccinia; summary of the method: as §2
Oryctolagus cuniculus = species on record: Oryctolagus cuniculus; assay: as §1; format: functional
HeLa [16] = assay: as §10; format: functional; conditions: Homo sapiens
Vero [17] = assay: as §3; format: functional, Human respirovirus 3; conditions: Chlorocebus sabaeus; summary of the method: as §2
Vero [18] = assay: as §7; format: functional; conditions: Chlorocebus sabaeus

Structure (SMILES)	MCC [1] [µg/mL]	MIC (Sindbis virus) [µg/mL]	MIC (Human respirovirus 3) [µg/mL]	MCC [2] [µg/mL]	MIC (Semliki Forest virus) [µg/mL]	MIC [5] [µg/mL]	CC50 (Homo sapiens) [µM]	EC50 [7] [µM]	MCC [8] [µg/mL]	EC50 [9] [µg/mL]	MIC (HeLa [10]) [µg/mL]	MIC [11] [µg/mL]	MIC (HeLa [13]) [µg/mL]	MIC (HeLa [14]) [µg/mL]	MIC (Coxsackievirus B4 [15]) [µg/mL]	MIC (Vaccinia virus) [µg/mL]	other results
N#C[C@H]1[C@@H](O)[C@H](n2cnc3c(N)ncnc32)O[C@@H]1CO	> 400	10 (≈ 36.2 µM)	> 100	> 40	20 (≈ 72.4 µM)	> 400	3.8	> 1.6	> 200	8.5 (≈ 30.8 µM)							MIC (Coxsackievirus B4 [3]): 200 µg/mL (≈ 724 µM); MIC (Reovirus sp.): > 40 µg/mL; MIC [4]: > 100 µg/mL; MCC [6]: 100 µg/mL; MIC (Enterovirus C): > 100 µg/mL; MIC (Coxsackievirus): > 100 µg/mL
CC(C)(C)[Si](C)(C)OC[C@H]1O[C@@H](n2cnc3c(N)ncnc32)[C@H](O[Si](C)(C)C(C)(C)C)[C@H]1C#N	> 100	20 (≈ 39.6 µM)	> 10	80	> 40	> 40	25	> 16	> 100	16 (≈ 31.7 µM)	> 40	> 10	> 40	> 40	20 (≈ 39.6 µM)	> 40	MCC [12]: > 40 µg/mL
Nc1ncnc2c1ncn2C[C@H](O)CO [(S)-DHPA]		> 400			> 400	20 (≈ 95.6 µM)					2 (≈ 9.56 µM)	7 (≈ 33.5 µM)	> 400	> 400	100 (≈ 478 µM)	20 (≈ 95.6 µM)	MCC (Oryctolagus cuniculus): ≥ 400 µg/mL; MCC (HeLa [16]): > 400 µg/mL; MIC (Vero [17]): 150 µg/mL (≈ 717 µM); MCC (Vero [18]): 400 µg/mL
